Measurements: ChEMBL document CHEMBL3526062, “Role of human UDP-glucuronosyltransferases in the biotransformation of the triazoloacridinone and imidazoacridinone antitumor agents C-1305 and C-1311: highly selective substrates for UGT1A10” (Drug Metab Dispos, 2012)

Key:
Format in all cases: ADME
[1] = tested on: CCN(CC)CCNc1ccc2ncn3c4ccc(O)cc4c(=O)c1c23; assay: (§1) Activity of human recombinant UGT1A10 D396A mutant expressed in baculovirus-infected Sf9 cells assessed as enzyme-mediated glucuronidation after 60 mins by Michaelis-Menten equation in presence of 3 mM UDP-GlcUA
Outline: (§2)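 Membrane fractions (5 μg) holding wild-type or point-mutant UGT1A10 incubated with increasing substrate concentrations and 3 mM UDP-GlcUA, 60 min, 37°C; products by HPLC. Kinetic constants from curve fits of three determinations; Km in μM, Vmax in nmol/mg protein/min.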

[2] = tested on: CN(C)CCCNc1ccc2nnn3c4ccc(O)cc4c(=O)c1c23; assay: as §1; outline: as §2
[3] = tested on: CCN(CC)CCNc1ccc2ncn3c4ccc(O)cc4c(=O)c1c23; assay: (§3) Activity of human recombinant UGT1A10 V92A mutant expressed in baculovirus-infected Sf9 cells assessed as enzyme-mediated glucuronidation after 60 mins by Michaelis-Menten equation in presence of 3 mM UDP-GlcUA; outline: as §2
[4] = tested on: CN(C)CCCNc1ccc2nnn3c4ccc(O)cc4c(=O)c1c23; assay: as §3; outline: as §2
[5] = substrate: CCN(CC)CCNc1ccc2ncn3c4ccc(O)cc4c(=O)c1c23; assay: (§4) Activity of human recombinant UGT1A10 expressed in baculovirus-infected Sf9 cells assessed as enzyme-mediated glucuronidation after 60 mins by Michaelis-Menten equation in presence of 3 mM UDP-GlcUA
Outline: (§5)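 Recombinant UGT membrane protein (5 μg; His-tagged UGT1A levels normalized by anti-His Western blot) or single-donor microsomes (20 μg) incubated with substrate 5–1000 μM and 3 mM UDP-GlcUA in […] pH 7.4, 5 mM MgCl2, 5 mM saccharolactone, 2% DMSO, 60 min, 37°C. Ethanol stop, centrifuged, HPLC-UV. Initial velocities fitted to Michaelis-Menten, Hill or substrate-inhibition models; three determinations.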

[6] = substrate: CN(C)CCCNc1ccc2nnn3c4ccc(O)cc4c(=O)c1c23; assay: as §4; outline: as §5
[7] = substrate: CN(C)CCCNc1ccc2nnn3c4ccc(O)cc4c(=O)c1c23; assay: Activity of human recombinant UGT1A7 expressed in baculovirus-infected Sf9 cells assessed as enzyme-mediated glucuronidation after 60 mins by Michaelis-Menten equation in presence of 3 mM UDP-GlcUA
[8] = substrate: CCN(CC)CCNc1ccc2ncn3c4ccc(O)cc4c(=O)c1c23; assay: (§6) Activity of human recombinant UGT1A9 expressed in baculovirus-infected Sf9 cells assessed as enzyme-mediated glucuronidation after 60 mins by Michaelis-Menten equation in presence of 3 mM UDP-GlcUA; outline: as §5
[9] = substrate: CN(C)CCCNc1ccc2nnn3c4ccc(O)cc4c(=O)c1c23; assay: as §6; outline: as §5
[10] = substrate: CCN(CC)CCNc1ccc2ncn3c4ccc(O)cc4c(=O)c1c23; assay: (§7) Activity of human recombinant UGT1A1 expressed in baculovirus-infected Sf9 cells assessed as enzyme-mediated glucuronidation after 60 mins by Michaelis-Menten equation in presence of 3 mM UDP-GlcUA; outline: as §5
[11] = substrate: CN(C)CCCNc1ccc2nnn3c4ccc(O)cc4c(=O)c1c23; assay: as §7; outline: as §5

Molecule: UDP-glucuronosyltransferase 1A10 (Homo sapiens; D396A)
- Km [1]: 75.4 µM
- Vmax [1]: 0.00078 µmol/min
- Km [2]: 47.6 µM
- Vmax [2]: 0.00199 µmol/min

Molecule: UDP-glucuronosyltransferase 1A10 (Homo sapiens; V92A)
- Km [3]: 40.7 µM
- Vmax [3]: 0.00025 µmol/min
- Km [4]: 64.7 µM
- Vmax [4]: 0.00073 µmol/min

B1: UDP-glucuronosyltransferase 1A10 (Homo sapiens) (protein)
chain: MARAGWTSPVPLCVCLLLTCGFAEAGKLLVVPMDGSHWFTMQSVVEKLILRGHEVVVVMPEVSWQLERSLNCTVKTYSTSYTLEDQNREFMVFAHAQWKAQAQSIFSLLMSSSSGFLDLFFSHCRSLFNDRKLVEYLKESSFDAVFLDPFDTCGLIVAKYFSLPSVVFTRGIFCHHLEEGAQCPAPLSYVPNDLLGFSDAMTFKERVWNHIVHLEDHLFCQYLFRNALEIASEILQTPVTAYDLYSHTSIWLLRTDFVLDYPKPVMPNMIFIGGINCHQGKPLPMEFEAYINASGEHGIVVFSLGSMVSEIPEKKAMAIADALGKIPQTVLWRYTGTRPSNLANNTILVKWLPQNDLLGHPMTRAFITHAGSHGVYESICNGVPMVMMPLFGDQMDNAKRMETKGAGVTLNVLEMTSEDLENALKAVINDKSYKENIMRLSSLHKDRPVEPLDLAVFWVEFVMRHKGAPHLRPAAHDLTWYQYHSLDVIGFLLAVVLTVAFITFKCCAYGYRKCLGKKGRVKKAHKSKTH
- Km [5]: 70.6 µM
- Vmax [5]: 0.000624 µmol/min
- Km [6]: 94.1 µM
- Vmax [6]: 0.00256 µmol/min

B2: UDP-glucuronosyltransferase 1A7 (Homo sapiens) (protein)
chain: MARAGWTGLLPLYVCLLLTCGFAKAGKLLVVPMDGSHWFTMQSVVEKLILRGHEVVVVMPEVSWQLGRSLNCTVKTYSTSYTLEDQDREFMVFADARWTAPLRSAFSLLTSSSNGIFDLFFSNCRSLFNDRKLVEYLKESCFDAVFLDPFDACGLIVAKYFSLPSVVFARGIFCHYLEEGAQCPAPLSYVPRLLLGFSDAMTFKERVWNHIMHLEEHLFCPYFFKNVLEIASEILQTPVTAYDLYSHTSIWLLRTDFVLEYPKPVMPNMIFIGGINCHQGKPVPMEFEAYINASGEHGIVVFSLGSMVSEIPEKKAMAIADALGKIPQTVLWRYTGTRPSNLANNTILVKWLPQNDLLGHPMTRAFITHAGSHGVYESICNGVPMVMMPLFGDQMDNAKRMETKGAGVTLNVLEMTSEDLENALKAVINDKSYKENIMRLSSLHKDRPVEPLDLAVFWVEFVMRHKGAPHLRPAAHDLTWYQYHSLDVIGFLLAVVLTVAFITFKCCAYGYRKCLGKKGRVKKAHKSKTH
- Km [7]: 29.3 µM
- Vmax [7]: 0.000306 µmol/min

B3: UDP-glucuronosyltransferase 1A9 (Homo sapiens) (protein)
chain: MACTGWTSPLPLCVCLLLTCGFAEAGKLLVVPMDGSHWFTMRSVVEKLILRGHEVVVVMPEVSWQLGRSLNCTVKTYSTSYTLEDLDREFKAFAHAQWKAQVRSIYSLLMGSYNDIFDLFFSNCRSLFKDKKLVEYLKESSFDAVFLDPFDNCGLIVAKYFSLPSVVFARGILCHYLEEGAQCPAPLSYVPRILLGFSDAMTFKERVRNHIMHLEEHLLCHRFFKNALEIASEILQTPVTEYDLYSHTSIWLLRTDFVLDYPKPVMPNMIFIGGINCHQGKPLPMEFEAYINASGEHGIVVFSLGSMVSEIPEKKAMAIADALGKIPQTVLWRYTGTRPSNLANNTILVKWLPQNDLLGHPMTRAFITHAGSHGVYESICNGVPMVMMPLFGDQMDNAKRMETKGAGVTLNVLEMTSEDLENALKAVINDKSYKENIMRLSSLHKDRPVEPLDLAVFWVEFVMRHKGAPHLRPAAHDLTWYQYHSLDVIGFLLAVVLTVAFITFKCCAYGYRKCLGKKGRVKKAHKSKTH
- Km [8]: 63.3 µM
- Vmax [8]: 0.000206 µmol/min
- Km [9]: 54.6 µM
- Vmax [9]: 0.000201 µmol/min

B4: UDP-glucuronosyltransferase 1A1 (Homo sapiens) (protein)
chain: MAVESQGGRPLVLGLLLCVLGPVVSHAGKILLIPVDGSHWLSMLGAIQQLQQRGHEIVVLAPDASLYIRDGAFYTLKTYPVPFQREDVKESFVSLGHNVFENDSFLQRVIKTYKKIKKDSAMLLSGCSHLLHNKELMASLAESSFDVMLTDPFLPCSPIVAQYLSLPTVFFLHALPCSLEFEATQCPNPFSYVPRPLSSHSDHMTFLQRVKNMLIAFSQNFLCDVVYSPYATLASEFLQREVTVQDLLSSASVWLFRSDFVKDYPRPIMPNMVFVGGINCLHQNPLSQEFEAYINASGEHGIVVFSLGSMVSEIPEKKAMAIADALGKIPQTVLWRYTGTRPSNLANNTILVKWLPQNDLLGHPMTRAFITHAGSHGVYESICNGVPMVMMPLFGDQMDNAKRMETKGAGVTLNVLEMTSEDLENALKAVINDKSYKENIMRLSSLHKDRPVEPLDLAVFWVEFVMRHKGAPHLRPAAHDLTWYQYHSLDVIGFLLAVVLTVAFITFKCCAYGYRKCLGKKGRVKKAHKSKTH
- Km [10]: 28.9 µM
- Vmax [10]: 0.000115 µmol/min
- Km [11]: 149 µM
- Vmax [11]: 0.000262 µmol/min
